From ChEMBL document CHEMBL4219039, “Group-Based Optimization of Potent and Cell-Active Inhibitors of the von Hippel-Lindau (VHL) E3 Ubiquitin Ligase: Structure-Activity Relationships Leading to the Chemical Probe …” (J Med Chem, 2018)

Tests used:
[1] = target: T1, Von Hippel-Lindau disease tumor suppressor/Elongin B/Elongin C (Homo sapiens, UniProt P40337); experiment: Displacement of FAM-labeled HIF-1alpha peptide from VBC (unknown origin) by fluorescence polarization assay
[2] = target: T2, Von Hippel-Lindau disease tumor suppressor/Elongin B/Elongin C (Homo sapiens) (UniProt P40337+Q15370+Q15369); experiment: Inhibition of VBC in human HeLa cells assessed as HIF-1alpha stabilization by measuring HIF-1alpha protein levels at 50 uM after 2 hrs by Western blot analysis; format: cell-based; design: scale not given: the % may be the effect or the level left
T2 sequence (P40337 whole entry, looked up): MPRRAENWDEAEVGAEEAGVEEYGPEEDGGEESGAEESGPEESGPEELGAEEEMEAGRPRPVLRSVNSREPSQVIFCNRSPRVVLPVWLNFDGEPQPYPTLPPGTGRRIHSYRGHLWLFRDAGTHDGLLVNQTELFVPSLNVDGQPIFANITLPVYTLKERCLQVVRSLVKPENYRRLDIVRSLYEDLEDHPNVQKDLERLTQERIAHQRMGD
T2 sequence (Q15369 whole entry, looked up): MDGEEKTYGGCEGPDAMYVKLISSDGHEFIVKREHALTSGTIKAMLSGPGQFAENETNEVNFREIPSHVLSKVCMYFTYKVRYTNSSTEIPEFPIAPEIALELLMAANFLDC
T2 sequence (Q15370 whole entry, looked up): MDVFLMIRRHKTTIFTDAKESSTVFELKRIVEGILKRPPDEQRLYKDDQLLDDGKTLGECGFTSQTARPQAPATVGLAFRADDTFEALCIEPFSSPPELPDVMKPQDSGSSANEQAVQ
In short: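 HeLa (ATCC) grown in DMEM with 10% FBS, L-glutamine and penicillin/streptomycin at 37 °C; mycoplasma-tested. Treated 2 h in fresh medium, 1% DMSO as vehicle control. Lysed in RIPA buffer with protease inhibitors, SDS-PAGE, nitrocellulose blot. Anti-HIF-1α probed with β-actin as loading control, IRDye 800CW secondary for detection. Levels normalized to a reference VHL inhibitor.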

[3] = Half life in plasma (unknown origin) at pH 7.4 at 50 uM up to 180 mins by UPLC-MS/MS analysis; format: ADME, cell-free
In short: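 Compound at 50 μM incubated at 37 °C in prewarmed plasma buffered to pH 7.4 (70:30 plasma to buffer). Aliquots were taken at 0, 30, 60, 120 and 180 min and quenched in acetonitrile with donepezil internal standard. Samples were centrifuged and analysed by UPLC-MS/MS. The rate constant was fitted as exponential decay of the compound/internal standard peak-area ratio.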

[4] = target: T2, Von Hippel-Lindau disease tumor suppressor/Elongin B/Elongin C (Homo sapiens); experiment: Binding affinity to VBC (unknown origin) assessed as dissociation rate constant at 50 uM after 160 secs at 20 degC by surface plasmon resonance assay; format: protein-complex assay
In short: (§1)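 SPR on a Biacore T100 at 10 and 20 °C against VBC complex. Ligand stock 50 μM in DMSO, 2-fold serial dilutions in SPR buffer (20 mM HEPES, 150 mM NaCl, 1 mM DTT, 0.005% Tween P20, pH 7.0). Kd taken as koff/kon.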

[5] = target: T2, Von Hippel-Lindau disease tumor suppressor/Elongin B/Elongin C (Homo sapiens); experiment: Binding affinity to VBC (unknown origin) assessed as association rate constant at 50 uM after 60 secs at 10 degC by surface plasmon resonance assay; format: protein-complex assay; in short: as §1
[6] = target: T2, Von Hippel-Lindau disease tumor suppressor/Elongin B/Elongin C (Homo sapiens); experiment: Binding affinity to VBC (unknown origin) assessed as association rate constant at 50 uM after 60 secs at 20 degC by surface plasmon resonance assay; format: protein-complex assay; in short: as §1
[7] = Passive permeability of the compound in pH 7.4 PBS at 10 uM after 5 hrs by UPLC-MS/MS method based PAMPA; format: ADME; conditions: pH 7.4, 5 h
In short: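 Precoated PAMPA plate with lipid–oil–lipid trilayer filter. Compound at 10 μM in PBS pH 7.4 (≤5% DMSO) in the donor well, PBS in the acceptor well. Held 5 h at room temperature; both compartments quantified by UPLC-MS/MS. Pe calculated from peak areas; data accepted only if recovery exceeded 70%. Propranolol as control.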

[8] = Chromatographic hydrophobicity index, log D of the compound at pH 7.4 by HPLC analysis; format: physicochemical; conditions: buffer
In short: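 DMSO stocks (10 mM) diluted to 0.25 mM in 50:50 acetonitrile:water. Run on C18 HPLC at 20 °C, 1 mL/min. Mobile phase 10 mM ammonium acetate pH 7.4 with an acetonitrile gradient. Retention times calibrated against a standard mix of eleven reference compounds, then converted to CHIlogD.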

[9] = target: T2, Von Hippel-Lindau disease tumor suppressor/Elongin B/Elongin C (Homo sapiens)
[10] = target: T2, Von Hippel-Lindau disease tumor suppressor/Elongin B/Elongin C (Homo sapiens); experiment: Binding affinity to VBC (unknown origin) assessed as dissociation rate constant at 50 uM after 160 secs at 10 degC by surface plasmon resonance assay; format: protein-complex assay; in short: as §1
[11] = Intrinsic clearance in CD1 mouse liver microsomes at 0.5 uM up to 30 mins by UPLC-MS/MS analysis; format: ADME, microsome; conditions: 0.5 h
In short: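 Compound at 0.5 μM with female CD1 mouse liver microsomes (0.5 mg/mL) in 50 mM potassium phosphate pH 7.4, started with excess NADPH. Samples quenched in acetonitrile at 0, 3, 6, 9, 15 and 30 min; UPLC-MS/MS against internal standard. Decay rate constant converted to CLi assuming 52.5 mg microsomal protein/g liver. Verapamil as assay control.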

[12] = target: T1, Von Hippel-Lindau disease tumor suppressor/Elongin B/Elongin C
[13] = target: T2, Von Hippel-Lindau disease tumor suppressor/Elongin B/Elongin C (Homo sapiens); remark: listed apart in the source
[14] = target: T1, Von Hippel-Lindau disease tumor suppressor/Elongin B/Elongin C; remark: listed apart in the source
[15] = target: T1, Von Hippel-Lindau disease tumor suppressor/Elongin B/Elongin C; remark: listed apart in the source

T1 sequence (P40337 whole entry, looked up): as the sequence (P40337 whole entry, looked up) above

Cc1ncsc1-c1ccc(CNC(=O)[C@@H]2C[C@@H](O)CN2C(=O)[C@@H](NC(=O)OC(C)(C)C)C(C)(C)C)cc1
Kd [1]: 6500 nM | Activity [2]: 12%

CC(=O)C1(C(=O)N[C@H](C(=O)N2C[C@H](O)C[C@H]2C(=O)NCc2ccc(-c3scnc3C)cc2)C(C)(C)C)CC1
half-life at 50 µM [3]: > 3 h | K [4]: 0.169 s⁻¹ | K [5]: 6 ×10⁵ /M/s | K [6]: 8.2 ×10⁵ /M/s | permeability [7]: 1.5 ×10⁻⁶ cm/s | chromatographic logD [8]: 1.34 | T1/2 [9]: 4.1 s | K [10]: 0.069 s⁻¹ | intrinsic clearance (CLint) [11]: 2.5 mL/min/g | Kd [12]: 97 nM | T1/2 [13]: 10 s | Kd [14]: 106 nM | Kd [15]: 115 nM | Kd [1]: 170 nM | Activity [2]: 156%

Cc1ncsc1-c1ccc(CNC(=O)[C@@H]2C[C@@H](O)CN2C(=O)[C@@H](NC(=O)CC(C)(C)C)C(C)(C)C)cc1
Kd [1]: 450 nM | Activity [2]: 65%

Cc1ncsc1-c1ccc(CNC(=O)[C@@H]2C[C@@H](O)CN2C(=O)[C@@H](NC(=O)C2(F)CC2)C(C)O)cc1 (single isomer, unassigned)
Kd [1]: 370 nM | Activity [2]: 46%

Cc1ncsc1-c1ccc(CNC(=O)[C@@H]2C[C@@H](O)CN2C(=O)[C@@H](NC(=O)C2COC2)C(C)(C)C)cc1
permeability [7]: 0.03 ×10⁻⁶ cm/s | chromatographic logD [8]: 0.71 | Kd [14]: 230 nM | Kd [1]: 320 nM | Activity [2]: 34%

Cc1ncsc1-c1ccc(CNC(=O)[C@@H]2C[C@@H](O)CN2C(=O)[C@@H](NC(=O)CO)C(C)(C)C)cc1
permeability [7]: 0.01 ×10⁻⁶ cm/s | chromatographic logD [8]: 0.65 | Kd [14]: 105 nM | Kd [1]: 200 nM | Activity [2]: 16%

CC(=O)NC1(C(=O)N[C@H](C(=O)N2C[C@H](O)C[C@H]2C(=O)NCc2ccc(-c3scnc3C)cc2)C(C)(C)C)CC1
permeability [7]: 0.01 ×10⁻⁶ cm/s | chromatographic logD [8]: 0.61 | Kd [14]: 138 nM | Kd [1]: 300 nM | Activity [2]: 20%

Cc1ncsc1-c1ccc(CNC(=O)[C@@H]2C[C@@H](O)CN2C(=O)[C@@H](N2CCCC2=O)C(C)(C)C)cc1
Kd [1]: 1400 nM | Activity [2]: 33%

Cc1ncsc1-c1ccc(CNC(=O)[C@@H]2C[C@@H](O)CN2C(=O)[C@@H](NC(=O)C2CCC2)C(C)(C)C)cc1
half-life at 50 µM [3]: > 3 h | K [4]: 0.256 s⁻¹ | K [5]: 5.17 ×10⁵ /M/s | K [6]: 1.1 ×10⁶ /M/s | permeability [7]: 1.16 ×10⁻⁶ cm/s | chromatographic logD [8]: 1.3 | K [10]: 0.14 s⁻¹ | intrinsic clearance (CLint) [11]: 3 mL/min/g | Kd [12]: 233 nM | T1/2 [13]: 4.95 s | Kd [14]: 210 nM | Kd [15]: 271 nM | Kd [1]: 250 nM | Activity [2]: 138%

Cc1ncsc1-c1ccc(CNC(=O)[C@@H]2C[C@@H](O)CN2C(=O)[C@@H](NC(=O)C(F)(F)F)C(C)(C)C)cc1
Kd [1]: 270 nM | Activity [2]: 95%

Cc1ncsc1-c1ccc(CNC(=O)[C@@H]2C[C@@H](O)CN2C(=O)[C@@H](NC(=O)C2CC(=O)C2)C(C)(C)C)cc1
Kd [1]: 500 nM | Activity [2]: 28%
